From PubChem
An excerpt weighted towards active compounds, which were near 2.7% of everything screened.
Rpn11 block – inhibitors of human proteasome Rpn11; human 26S proteasome, Ub4-pepOG fluorescence polarization; 20S core pre-blocked with epoxomicin; inhibition, % at 20 µM; 360,000 compounds, 0.59% hits; AID 588493;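 active = inhibition at 20 µM, scaled to each plate's controls, above about 33%, limit read from the data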
Target sequence (O00487 whole entry, looked up): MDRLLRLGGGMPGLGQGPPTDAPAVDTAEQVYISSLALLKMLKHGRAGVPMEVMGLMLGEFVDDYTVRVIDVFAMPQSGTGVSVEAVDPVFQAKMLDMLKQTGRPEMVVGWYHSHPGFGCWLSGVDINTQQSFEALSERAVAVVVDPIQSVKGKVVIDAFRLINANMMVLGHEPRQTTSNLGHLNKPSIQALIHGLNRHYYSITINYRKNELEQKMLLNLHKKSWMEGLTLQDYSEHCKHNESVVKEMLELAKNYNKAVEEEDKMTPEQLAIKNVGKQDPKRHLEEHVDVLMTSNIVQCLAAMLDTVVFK
PP1 counter – blocks human PP1-alpha phosphatase, a PP5 counter-screen; purified PP1alpha, OMFP fluorescence; AID 2235; inhibition, % at 6.7 µM; P62136; 320,000 compounds, 0.9% hits;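 active = inhibition above the mean inhibition of all tested compounds plus 3 SD, computed separately for each screening campaign, cut at about 15% in these data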
TPT1 inh – inhibitors of Candida albicans tRNA 2'-phosphotransferase TPT1; recombinant caTPT1, FP RNA substrate dephosphorylation; inhibition, % at 5 µM; 300,000 compounds, 0.81% hits;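 active = inhibition above the mean of all tested compounds plus 3 SD, set per screening campaign, cut at about 24% in these data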;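 note: plate controls were DMSO alone for no effect and ferristatin control at 100 nM for full effect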
NadD block – blocks S. aureus nicotinate mononucleotide adenylyltransferase. AID 602399. 360,000 compounds, 0.78% hits. purified NadD enzyme, colorimetric absorbance read-out. inhibition, % at 20 µM; in the data active = inhibition above about 26%
HNF4A DNA FP – change in binding of human HNF4 alpha to DNA. 360,000 compounds, 0.3% hits. activity change, % at 10 µM. P41235. HNF4a-FITC DNA binding, fluorescence polarization, 1 h; in the data active = activity change above about 30%, passing the limit was not always enough
CSN inh – blocks human CSN-mediated cullin deneddylation; Q92905; 360,000 compounds, 0.38% hits; inhibition, % at 12.5 µM; Purified CSN, SCF-Nedd8-OG deneddylation, fluorescence polarization;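 active = pattern-corrected inhibition above about 35%, with an unprinted fluorescence ratio check between 0.5 and 1.5, limit read from the data, passing the limit was not always enough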;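 note: 0% = enzyme with substrate and 100% = substrate without enzyme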
Target sequence (Q92905 whole entry, looked up, one chain of several): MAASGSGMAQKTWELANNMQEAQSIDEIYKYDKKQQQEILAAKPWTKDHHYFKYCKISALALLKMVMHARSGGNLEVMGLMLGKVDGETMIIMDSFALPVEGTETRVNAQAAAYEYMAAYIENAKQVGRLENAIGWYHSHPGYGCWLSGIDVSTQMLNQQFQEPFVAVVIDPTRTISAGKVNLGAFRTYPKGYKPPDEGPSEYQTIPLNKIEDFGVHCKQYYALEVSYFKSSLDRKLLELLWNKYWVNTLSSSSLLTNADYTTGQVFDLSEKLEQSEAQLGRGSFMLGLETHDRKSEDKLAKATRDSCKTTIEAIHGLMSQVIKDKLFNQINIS
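Schedule: reaction 90 min, room temperature / Assay system: HEK293T-derived human Csn5 enzyme / Input: Csn5 at 0.24 nM final / Measure: inhibition of Csn5 cleavage, % / Control set: substrate-only high control, full reaction low control / Technique: fluorescence polarization of the substrate / Buffer or medium: Tris/NaCl/DTT buffer, pH 7.5 / Reagent: SCFSkp2-Nedd8OG substrate at 10 nM final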
NadD inh conf – confirmation of Staphylococcus aureus NadD inhibitors; shares compounds with NadD block; purified S. aureus NadD, colorimetric enzyme assay; inhibition, % at 20 µM; 2,000 compounds, 13% hits; AID 624309; in the data active = inhibition mostly above about 42%, no sharp cut-off; inactive = mostly below about 42%
An asterisk follows results filed as active.

What do the screens show for `CC[N+](CC)(CC)CCCCOc1ccc2c(c1)C(=O)c1cc(OCCCC[N+](CC)(CC)CC)ccc1-2`?
Rpn11 block: 9.5; PP1 counter: 3.4; TPT1 inh: 1.7; NadD block: 31.5*; HNF4A DNA FP: 2.2; CSN inh: -0.9; NadD inh conf: 14.5

Results for Nc1nonc1-n1nnc(C(=O)N/N=C/c2ccc(Br)cc2)c1CSC1=NCCS1 ?
Rpn11 block: 1.2; PP1 counter: 9.3; TPT1 inh: 0.3; NadD block: 31.9*; HNF4A DNA FP: -1.2; CSN inh: -1.9; NadD inh conf: 27.5

What do the screens show for `O=C(NNc1ccccc1)NC(Cc1ccccc1)C(=O)O` (centres undefined)?
Rpn11 block: 0.1; NadD block: -0.3; HNF4A DNA FP: -5.7; CSN inh: -5.2

What do the screens show for `Cn1c2ccccc2c(=O)c2cc(C#CC3=CCCCC3)ccc21`?
Rpn11 block: 5.0; PP1 counter: 9.5; NadD block: 32.1*; HNF4A DNA FP: -19.2; CSN inh: 3.7; NadD inh conf: 9.1

Results for CCOc1ccccc1C=C1SC(=S)NC1=O ?
Rpn11 block: -29.5; NadD block: 0.5; HNF4A DNA FP: 2.3; CSN inh: 3.8

What do the screens show for `N#CCC(=O)Nc1ccc(C(=O)OCC(=O)Nc2ccc3ccccc3c2)cc1`?
Rpn11 block: 7.0; PP1 counter: 15.4*; NadD block: 45.8*; HNF4A DNA FP: 5.4; CSN inh: 8.5; NadD inh conf: 39.6

What do the screens show for `CCCCCCCCO`?
Rpn11 block: -0.3; PP1 counter: 2.4; NadD block: 2.0; HNF4A DNA FP: 0.7; CSN inh: 3.7

Results for Cc1cc(C(=O)CSc2nc3ccc(Cl)cc3[nH]2)c(C)n1C ?
Rpn11 block: -0.7; PP1 counter: 7.0; TPT1 inh: -2.5; NadD block: 34.1*; HNF4A DNA FP: 6.1; CSN inh: 8.4; NadD inh conf: 40.8

What do the screens show for `CC(C)C[C@@H](CN1CCCC1CN1C(=S)NC[C@@H]1Cc1ccc(O)cc1)N1C[C@H](Cc2ccc(O)cc2)N(CC2CCCCC2)C1=S` (some centres undefined)?
Rpn11 block: 7.2; NadD block: 54.3*; HNF4A DNA FP: 0.1; CSN inh: 3.4; NadD inh conf: 29.6

How did CCOc1ccc(S(=O)(=O)N2CCC(C(=O)NCc3ccco3)CC2)cc1C do in these assays?
Rpn11 block: -7.2; PP1 counter: 1.0; TPT1 inh: -3.7; NadD block: -0.2; HNF4A DNA FP: -0.6; CSN inh: -1.4

Results for Cc1ccc(C(C)C)c(OCc2ccc(C(=O)N/N=C/c3ccc(C(=O)O)cc3)cc2)c1 ?
Rpn11 block: 5.9; PP1 counter: 3.3; TPT1 inh: 3.2; NadD block: 30.0*; HNF4A DNA FP: -9.4; CSN inh: 9.2; NadD inh conf: 2.8

Results for CCCc1c(C(=O)N/N=C/c2ccc(OCc3ccccc3)c(OC)c2)nnn1-c1nonc1N ?
Rpn11 block: -4.3; PP1 counter: -10.6; TPT1 inh: -0.2; NadD block: 34.7*; HNF4A DNA FP: 2.8; CSN inh: 1.9; NadD inh conf: 16.6

What do the screens show for `O=S(=O)(c1cccc2ccccc12)N1CCC2CC1c1cc(-c3ccc4c(c3)OCO4)ccc12` (centres undefined)?
Rpn11 block: -0.4; NadD block: 6.8; HNF4A DNA FP: 4.6; CSN inh: -5.5

What do the screens show for `Brc1ccc(-c2csc(Nc3nc(-c4ccc(Br)cc4)cs3)n2)cc1`?
Rpn11 block: 5.0; PP1 counter: 0.6; TPT1 inh: -3.5; NadD block: 30.0*; HNF4A DNA FP: 2.8; CSN inh: 5.3; NadD inh conf: -1.0

Results for COc1cc(C#Cc2c(-c3cncn3C)n(C)c3ccc(-c4ccc5cc[nH]c5c4)cc23)cc(OC)c1 ?
Rpn11 block: 3.1; NadD block: 39.4*; HNF4A DNA FP: 3.7; CSN inh: -3.6; NadD inh conf: 46.8

What do the screens show for `CN(C(=O)c1ccc(NC(=O)Cc2cccc(NC(=O)C3CCN(C(=O)C4CC4)CC3)c2)cc1)C1CC1`?
Rpn11 block: -1.8; NadD block: 5.7; HNF4A DNA FP: 2.1; CSN inh: -1.0

What do the screens show for `COc1ccccc1-n1c(SCC(=O)NC2CCS(=O)(=O)C2)nc2cc([N+](=O)[O-])ccc21` (centres undefined)?
Rpn11 block: -6.1; PP1 counter: 2.1; TPT1 inh: 1.6; NadD block: 2.7; HNF4A DNA FP: 3.5; CSN inh: -3.8

What do the screens show for `Cc1cc2nc(-c3cccc(Br)c3)c(Cc3cccc(Cl)c3)n2c(C)c1Br`?
NadD block: 35.1*; HNF4A DNA FP: 5.6; CSN inh: 3.2; NadD inh conf: 14.8

Results for Fc1cc(F)c(F)c(SCCc2ccncc2)c1F ?
Rpn11 block: 3.7; PP1 counter: -2.3; TPT1 inh: -5.0; NadD block: 24.7*; HNF4A DNA FP: 1.9; CSN inh: 7.7; NadD inh conf: 9.6

What do the screens show for `CC1CCc2c(sc(NC(=O)COC(=O)c3ccc(NC(=O)CC#N)cc3)c2C#N)C1` (centres undefined)?
Rpn11 block: 24.8; PP1 counter: 0.3; TPT1 inh: 8.5; NadD block: 36.1*; HNF4A DNA FP: 4.9; CSN inh: 6.3; NadD inh conf: 17.2

Results for O=C(NCCO)c1cccc(-c2cnc3c(Nc4cccc(OC(F)(F)C(F)F)c4)nccn23)c1 ?
Rpn11 block: 6.4; NadD block: -4.0; HNF4A DNA FP: 6.2; CSN inh: 0.0

What do the screens show for `Cc1[nH]nc2c(=S)[nH]c(=O)[nH]c12`?
Rpn11 block: -3.8; NadD block: -2.2; HNF4A DNA FP: 0.1; CSN inh: 1.7

Results for COc1ccc(N=Cc2c(OC)ccc3ccccc23)cc1 ?
Rpn11 block: 3.0; PP1 counter: -3.5; TPT1 inh: 0.6; NadD block: -5.4; HNF4A DNA FP: 0.0; CSN inh: 1.4

What do the screens show for `OCCCn1c(C2CCCN2c2nc(-c3ccc(Cl)cc3)cs2)nc2cc(Cl)c(N3CCCCC3)cc21` (centres undefined)?
Rpn11 block: 20.9; PP1 counter: 11.3; TPT1 inh: 8.2; NadD block: 33.4*; HNF4A DNA FP: 3.2; CSN inh: 1.6; NadD inh conf: 9.8
